Data set [1] in a line: Partition coefficient (logP). It is filed as physicochemical. Particulars: octanol/water. The gist of the method:
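Octanol-water partition coefficient, calculated (not measured) from structure by the Rekker fragment procedure.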

Data set [2] has as its system Mus musculus. The data set is described as follows: In vivo nicotinic antagonism relative to (+/-)-exo-mecamylamine measured in mice. It is filed as functional. The gist of the method:
(§1)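 Mice; antagonist or saline sc 10 min before saline or nicotine ditartrate at its ED84 dose. Spontaneous activity counted in photocell cages, % depression vs saline. Tail-flick latency to heat measured 5 min after nicotine, 10-s cutoff, as % MPE. % antagonism per assay; AD50 with 95% confidence limits by Litchfield-Wilcoxon. Potency ratio = compound AD50 / racemic mecamylamine AD50; relative potency averages both assays.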

The subject of data set [3] is Mus musculus. The data set is described as follows: In vivo nicotinic antagonism relative to (+/-)-exo-mecamylamine measured in mice; stimulant. Type of data set: functional, organism-based. In a few lines:
as §1

Data on 14 compounds can be found in ChEMBL document CHEMBL1125614, “Synthesis of 2-exo- and 2-endo-mecamylamine analogues. Structure-activity relationships for nicotinic antagonism in the central nervous system” (J Med Chem, 1991).

Structures are written as SMILES. Where only a bound is given, the exact number is not on record here.

Regarding `CN(C)C1CC2CCC1(C)C2(C)C` (racemic), in data set [1] (read-out: logP), the logP came out at 3.96. In addition, the Relative potency in the data set on Mus musculus [2] is reported as 10.5.
On to `CNC1C2CCC(C2)C1(C)C` (racemic), for which the logP in data set [1] (read-out: logP) stood at 3.01. The same compound returned a Relative potency in the data set on Mus musculus [2] of 1.2.
With `CNC1C2CCC(C2)C1C` (racemic), the log partition coefficient (logP) in data set [1] (read-out: logP) was found to be 2.49. The Relative potency with Mus musculus [2] is given as 18.1.
As to `CNC1CC2CCC1(C)C2(C)C` (racemic), in data set [1] (read-out: logP), the logP came out at 3.53. This compound had a Relative potency with Mus musculus [2] of 8.6.
For `CNC1CC2CCC1C2` (racemic), the logP in data set [1] (read-out: logP) was 1.97. The same compound gave a Relative potency in the data set with Mus musculus [2] above 40.
For `CN(C)C1(C)C2CCC(C2)C1(C)C` (racemic) [DIMECAMINE], the log partition coefficient (logP) in data set [1] (read-out: logP) was found to be 3.96. The compound further displayed a Relative potency with Mus musculus [2] of 1.5.
For the compound `CCNC1C2CCC(C2)C1c1ccccc1` (racemic) [FENCAMFAMIN], in data set [1] (read-out: logP), the logP was determined as 4.15. In addition, in the data set on Mus musculus [3], the Relative potency result is given as “Stimulant”.
Take `CNC1(C)C2CCC(C2)C1(C)C` (racemic) [MECAMYLAMINE]: the logP in data set [1] is 3.53. This compound also yielded a Relative potency in the data set on Mus musculus [2] of 1.
In the data set on Mus musculus [2], `CN[C@@H]1C2(C)CCC(C2)C1(C)C` (single isomer, unassigned; (+)) yielded a Relative potency of 1.2.
Still for that read-out and setting: the value for `CN[C@H]1C2(C)CCC(C2)C1(C)C` (single isomer, unassigned; (+)) was 1.9.
Still for that read-out and setting: the value for `CNC1(C)C2CCC(C2)C1(C)C` (single isomer, unassigned; (+)) [MECAMYLAMINE] was 3.
Turning to `CN[C@@H]1C2(C)CCC(C2)C1(C)C` (single isomer, unassigned; (-)), the logP in data set [1] (read-out: logP) came out at 3.53. The compound also showed a Relative potency in the data set on Mus musculus [2] of 1.7.
Regarding `CN[C@H]1C2(C)CCC(C2)C1(C)C` (single isomer, unassigned; (-)), the logP in data set [1] (read-out: logP) is 3.53. The compound also showed a Relative potency in the data set on Mus musculus [2] of 6.2.
`CNC1(C)C2CCC(C2)C1(C)C` (single isomer, unassigned; (-)) [MECAMYLAMINE] gave a Relative potency in the data set with Mus musculus [2] of 1.4.
